In ChEMBL document CHEMBL5252540, “3-Aroyl-1,4-diarylpyrroles Inhibit Chronic Myeloid Leukemia Cell Growth through an Interaction with Tubulin” (ACS Med Chem Lett, 2017):
pIC50: −log10 of the molar value.

Columns and labels:
Tubulin = assay: Inhibition of tubulin (unknown origin) polymerization preincubated for 15 mins followed by GTP addition by turbidity based spectrophotometer analysis; type: protein-complex assay, Homo sapiens
NCI/ADR-RES = assay: Cytotoxicity against human NCI/ADR-RES cells overexpressing p-glycoprotein assessed as cell growth inhibition incubated for 3 days by trypan blue exclusion assay; type: functional, cell-based; details: 72 h
Tubulin (Homo sapiens) = Tubulin (Homo sapiens) (UniProt P68371+Q9H4B7+P0DPH7+P68366+Q13509+Q71U36+P04350+Q3ZCM7+P07437+P68363+Q9BQE3+Q6PEY2+Q13885+Q9BVA1+Q9BUF5); assay: Inhibition of [3H]colchicine binding to tubulin (unknown origin) at 5 uM incubated for 10 mins relative to control; type: protein-complex assay
MCF7 = assay: Cytotoxicity against human MCF7 cells assessed as cell growth inhibition incubated for 3 days by trypan blue exclusion assay; type: functional, cell-based; details: MCF7, 72 h
Method in brief: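 MCF-7 human breast carcinoma cells; growth inhibition; triplicate experiments.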

OVCAR-8 = assay: Cytotoxicity against human OVCAR-8 cells assessed as cell growth inhibition incubated for 3 days by trypan blue exclusion assay; type: functional, cell-based; details: OVCAR-8, 72 h
LAMA-84 = assay: Antiproliferative activity against human LAMA-84 cells expressing BCR/ABL assessed as cell growth inhibition; type: functional, cell-based
Method in brief: (§1)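 KU812 or LAMA84 CML blast-crisis cells (BCR/ABL-expressing) exposed to increasing doses for 48 h; proliferation read by MTT assay; triplicate experiments.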

KU812 cell line = assay: Antiproliferative activity against human KU812 cells expressing BCR/ABL assessed as cell growth inhibition; type: functional, cell-based; method in brief: as §1

In the case of `COc1cc(C(=O)c2cn(-c3ccccc3)cc2-c2cccc(N)c2)cc(OC)c1OC`, the pIC50 (Tubulin) was 6.41, the pIC50 (NCI/ADR-RES) was 6.96 and the inhibition (Tubulin (Homo sapiens)) was 57%. For the same compound, the pIC50 (MCF7) was 7.55 and the pIC50 (OVCAR-8) was 6.72.

With `COc1cc(C(=O)c2cn(-c3ccccc3)cc2-c2cccc(C)c2)cc(OC)c1OC` the pIC50 (Tubulin) was 5.80, the inhibition (Tubulin (Homo sapiens)) was 5.7% and the pIC50 (MCF7) was 6.35.

`COc1cc(C(=O)c2cn(-c3ccccc3F)cc2-c2ccccc2)cc(OC)c1OC` was tested, and the pIC50 (Tubulin) was 5.70, the inhibition (Tubulin (Homo sapiens)) was 29% and the pIC50 (MCF7) was 7.07.

For `COc1cc(C(=O)c2ccn(-c3cccc(N)c3)c2)cc(OC)c1OC`, the pIC50 (LAMA-84) was 7.55 and the pIC50 (KU812 cell line) was 7.55.

`COc1cc(C(=O)c2cn(-c3ccccc3)cc2-c2ccccc2)cc(OC)c1OC` showed a pIC50 (Tubulin) of 5.96, an inhibition (Tubulin (Homo sapiens)) of 66% and a pIC50 (MCF7) of 7.46.

With `COc1cc(C(=O)c2cn(-c3cccc(N)c3)cc2-c2ccccc2)cc(OC)c1OC` the pIC50 (Tubulin) was 5.96, the inhibition (Tubulin (Homo sapiens)) was 82% and the pIC50 (MCF7) was 7.13.

`COc1cc(C(=O)c2cn(-c3cccc(C)c3)cc2-c2ccccc2)cc(OC)c1OC` gave a pIC50 (Tubulin) of 5.77, an inhibition (Tubulin (Homo sapiens)) of 82% and a pIC50 (MCF7) of 6.92.

`COc1cc(C(=O)c2cn(-c3ccccc3)cc2-c2ccc(C)cc2)cc(OC)c1OC` gave a pIC50 (Tubulin) of 5.66, an inhibition (Tubulin (Homo sapiens)) of 24% and a pIC50 (MCF7) of 6.55.
